V1aR counter = V1a receptor agonism, counter-screen for OXTR agonists; P37288; CHO-V1R cells, Fluo-8 calcium fluorescence, agonist mode; 0% DMSO, 100% 3 nM vasopressin; activation, % at 3 µM; 320,000 compounds, 0.25% hits;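 active means activation above the mean activation of all tested compounds plus 3 SD, per screening run, cut at about 20% in these data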;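 further: signal is peak over basal fluorescence ratio across a 100 second FLIPR read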
Target sequence (P37288 whole entry, looked up): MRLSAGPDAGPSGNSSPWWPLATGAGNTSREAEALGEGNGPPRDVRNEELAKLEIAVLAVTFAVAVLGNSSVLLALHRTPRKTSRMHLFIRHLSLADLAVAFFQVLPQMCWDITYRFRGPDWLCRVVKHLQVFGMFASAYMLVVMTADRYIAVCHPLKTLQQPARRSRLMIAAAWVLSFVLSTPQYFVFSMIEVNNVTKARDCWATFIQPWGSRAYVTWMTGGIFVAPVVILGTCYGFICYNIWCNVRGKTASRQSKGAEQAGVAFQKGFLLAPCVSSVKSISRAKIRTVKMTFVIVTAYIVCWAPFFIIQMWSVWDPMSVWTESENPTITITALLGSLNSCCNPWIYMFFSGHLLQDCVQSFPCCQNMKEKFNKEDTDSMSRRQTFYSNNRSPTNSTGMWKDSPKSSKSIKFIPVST
OX1R antag-1 = OX1R (human) antagonism | O43613 | inhibition, % at 6.6 µM | OX1R-expressing cells, FRET antagonist read-out | 330,000 compounds, 1.8% hits | AID 485270; in the data active means inhibition mostly above about 38%, no sharp cut-off; inactive means mostly below about 40%
OXTR potentiate = potentiates the human oxytocin receptor response; CHO-OTR cells, Fluo-8 calcium fluorescence, potentiator mode; 0% = oxytocin EC15, 100% = EC100; 320,000 compounds, 0.061% hits; activation, % at 3 µM; P30559; AID 2445;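 active means activation above that plate's cutoff, the mean activation of tested compounds plus 3 SD, cut at about 6.6% in these data, passing the limit was not always enough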
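System: human OTR in CHO cells / Also added: sub-maximal oxytocin, roughly EC15 / Control set: EC15 oxytocin low, 75 nM oxytocin high / Schedule: 6 min compound pre-incubation at room temperature, 100 s kinetic read / Compound: single-point 3.0 µM / Replication: singlicate / Technique: Fluo-8 calcium dye fluorescence / Read-out basis: % activation of max/min ratio relative to oxytocin controls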
CHO parental Ca = counter-screen for OX1R antagonists: effect in parental CHO cells; parental CHO-K1, ATP-induced calcium, Fluo-8 fluorescence; inhibition, % at 5.6 µM; 330,000 compounds, 0.63% hits; AID 463079;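 active means inhibition above that plate's mean sample inhibition plus 3 SD, cut at about 26% in these data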
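Assay system: untransfected parental CHO cell line. Also added: ATP agonist challenge. Dosing: one dose, 5.6 µM nominal. Measured by: Fluo-8 fluorescence. Read-out: % inhibition. Benchmarks: ATP wells versus no-ATP DMSO wells. Repeats: no replicates.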
OX1R antag-2 = human HCRTR1 antagonism. O43613. 330,000 compounds, 0.43% hits. CHO/OX1R cells, Fluo-8 calcium fluorescence, orexin A. inhibition, % at 5 µM;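 active means inhibition above its plate's threshold, mean inhibition of all tested compounds on the plate plus 3 SD, cut at about 37% in these data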
OXTR agonist = agonists of human oxytocin receptor; CHO-OTR cells, Fluo-8 calcium fluorescence; normalized: DMSO 0%, oxytocin 100%; activation, % at 3 µM; 320,000 compounds, 0.32% hits;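 active means activation above the mean of all tested compounds plus 3 SD, cutoff set per screening run, cut at about 20% in these data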;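 further: peak over basal fluorescence ratio from a 100 s FLIPR kinetic read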
A number is an active result; 0 = inactive. Most compounds without a hit are left out; they make up all but 2.6% or so of the library.

SMILES	V1aR counter	OX1R antag-1	OXTR potentiate	CHO parental Ca	OX1R antag-2	OXTR agonist
CNc1nc(SCC(=O)Nc2ccccc2)nc(N2CCOCC2)n1	0	0	0	0	0	0
O=C(CSc1nnc(-c2ccccc2Cl)n1Cc1ccco1)Nc1ccc2c(c1)OCCO2	0	71	0	0	0	0
NC(=O)C(c1ccccc1)c1ccc(C(=O)c2ccccc2)cc1 (centres undefined)	0	0	0	0	0	0
Cc1n[nH]c(=O)c2c(NC(=O)CSc3nncs3)oc(C)c12	0	48	0	0	0	0
COc1cc(C)ccc1OCc1cc(C(=O)N2CCCCCCC2)no1	0	0	0	0	0	0
O=C(OCc1cc(=O)oc2cc(O)ccc12)c1cc(S(=O)(=O)N2CCOCC2)ccc1F	0	0	0	0	0	0
Cc1cc(C)n2nc(C(=O)N/N=C/c3cccs3)nc2n1	0	35	0	0	0	0
CS(=O)(=O)Nc1ccccc1C(=O)OCC(=O)N1CCC(c2ccccc2)=N1	0	63	0	0	0	0
O=C(Oc1cccc(Nc2ncnc3ccccc23)c1)c1ccccc1Cl	0	95	0	71	53	0
COc1cccc(NC(=O)c2cc3cccc(OC)c3o/c2=N\O)c1	0	93	0	0	40	0
Cc1ccc2c(c1)-c1c(cnn1CC(=O)N(Cc1ccco1)C1CCCCC1)CO2	0	52.2	0	0	0	0
COc1ccc(C(=O)Nc2ccc(Cl)c(Cl)c2)c(OC)n1	0	0	0	0	0	0
COc1ccc(NS(=O)(=O)c2ccc(Cl)c(NC(=O)c3cccnc3Cl)c2)cc1	0	0	0	0	0	0
CC(=O)c1c(C)[nH]c(C(=O)CSc2nc3ccccc3n2C)c1C	0	108	0	51	78	0
CCN(CC)CCc1nc(-c2ccccc2)no1	0	0	0	0	0	0
CCc1nc(SCC(=O)N2CCCc3ccccc32)c2oc3ccccc3c2n1	0	48	0	0	0	0
O=C(CNc1ccccc1)N/N=C/c1ccc([N+](=O)[O-])o1	0	51	0	0	0	0
O=C(N/N=C/c1ccc([N+](=O)[O-])o1)c1sc2ccccc2c1Cl	0	0	0	0	0	0
Cc1ccc(C(=O)N2CC(C)OC(C)C2)cc1[N+](=O)[O-] (centres undefined)	0	0	0	0	0	0
COc1ccc(OC)c(/C=N/NC(=O)c2ccncc2)c1	0	0	0	0	0	0
Oc1ccccc1CN1CCCC(N2CCc3ccccc3C2)C1 (centres undefined)	0	0	0	0	0	0
CN(C)S(=O)(=O)c1ccc(Cl)c(NC(=O)CN2CCCC2)c1	0	0	0	0	0	0
CCN(CC)c1ccc2cc(-c3nc4ccccc4[nH]3)c(=O)oc2c1	288	81	0	80	113	323
O=S(=O)(NCc1cc(-c2ccc(Cl)cc2)no1)c1ccc(Cl)cc1	0	0	0	93	51	0
CN(C)c1ccc(/C=N/NC(=O)CN2CCN(c3ccc(F)cc3)CC2)cc1	0	0	0	0	0	0
SMILES	V1aR counter	OX1R antag-1	OXTR potentiate	CHO parental Ca	OX1R antag-2	OXTR agonist
Cc1nn(S(=O)(=O)c2cccs2)c(C)c1Sc1ccc([N+](=O)[O-])cc1	0	0	0	41	0	0
CC(=O)N1CCc2cc(S(=O)(=O)CCC(=O)NCc3ccc(F)cc3)ccc21	0	0	0	0	0	0
Nc1nnc(CC(=O)N/N=C/c2cccc(OCCOc3ccccc3)c2)s1	0	0	0	0	0	0
C=CCn1c(SCC(=O)N(C)CC(=O)Nc2ccc(C)cc2)nnc1-c1ccncc1	0	0	0	0	0	0
O=C(N/N=C/c1cc(Br)c(Br)o1)c1cc2ccccc2o1	0	62	0	0	0	0
N=c1c(S(=O)(=O)c2ccccc2)cc2c(=O)n3ccccc3nc2n1CCCN1CCOCC1	0	45.9	0	0	0	0
NC(=O)c1c(NC(=O)c2ccccc2Cl)sc2c1CCC2	0	0	0	0	0	0
